In ChEMBL document CHEMBL1132632, “Conformational and quantitative structure-activity relationship study of cytotoxic 2-arylidenebenzocycloalkanones” (J Med Chem, 1999):
pIC50: −log10 of the molar value. Starred links: 1 amine or outer side, 2 acyl side, 3 side chain; linkers in the order of their positions; H or OH if unused. Positions of bridges follow the written chain, without caps; N, C: chain ends. Non-standard residues stand in square brackets, D forms with d. Residues, ends and D or L forms follow the SMILES beside them. Chains are numbered I, II in the order given. Actinocin(1to9) = Cc1c2oc3c(C)ccc(C(=O)[*:2])c3nc-2c(C(=O)[*:1])c(N)c1=O; NMeV = CN[C@H](C(=O)O)C(C)C; Sar = CNCC(=O)O

Key:
MOLT-4 [1] = assay: Inhibitory activity was tested against Molt4/C8 cells; format: functional, cell-based; settings: Homo sapiens
MOLT-4 [2] = assay: Average potency against Molt4/C8cells; format: functional, Homo sapiens
P388 [3] = assay: Average potency against P388 cells; format: functional, Mus musculus
P388 [4] = assay: Inhibitory activity was tested against P388 cells; format: functional, cell-based; settings: Mus musculus
L1210 [5] = assay: Inhibitory activity was tested against L1210 cells; format: functional, cell-based; settings: Mus musculus
CCRF-CEM [6] = assay: Average potency against CEM cells; format: functional, Homo sapiens
L1210 [7] = assay: Average potency against L1210 cells; format: functional, Mus musculus
CCRF-CEM [8] = assay: Inhibitory activity was tested against CEM cells; format: functional, cell-based; settings: Homo sapiens
Tumor Cell line [9] = assay: Tested against human tumor cell lines, mean graph mid point values(MG MID) are determined.; format: functional
Outline: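 Panel of about 55 human tumor cell lines from nine cancer types: leukemia, melanoma, non-small-cell lung, colon, CNS, ovarian, renal, prostate and breast. Compounds were tested from 10⁻⁴ to 10⁻⁸ M, and the 50% growth-inhibitory concentration was found for each line.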

Jurkat [10] = assay: (§1) Inhibitory concentration against Human Jurkat T cells; format: functional
Jurkat [11] = assay: (§2) IC80 concentrations of the compounds were used in determining the inhibition of protein synthesis using Jurkat T cells.; format: functional, Homo sapiens
Jurkat [12] = assay: (§3) IC80 concentrations of the compounds were used in determining the inhibition of RNA synthesis using Jurkat T cells.; format: functional, Homo sapiens
Jurkat [13] = assay: as §1; format: functional, cell-based
Tumor Cell line [14] = assay: as §1; format: functional, cell-based
Outline: (§4)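 Human Jurkat T cells were exposed to compounds for 48 h. Viability was scored by nigrosin dye exclusion in place of trypan blue. IC50 and IC80 were derived from these counts.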

Tumor Cell line [15] = assay: as §2; format: functional, Homo sapiens
Tumor Cell line [16] = assay: as §1; format: functional; outline: as §4
Tumor Cell line [17] = assay: as §3; format: functional, Homo sapiens

pIC50 (MOLT-4 [1])	pIC50 (P388 [4])	pIC50 (L1210 [5])	pIC50 (CCRF-CEM [8])	pIC50 (Tumor Cell line [14])	Structure (SMILES)	AP (MOLT-4 [2]) [µM]	AP (P388 [3]) [µM]	AP (CCRF-CEM [6]) [µM]	AP (L1210 [7]) [µM]	MG MID (Tumor Cell line [9]) [µM]	IC80 (Jurkat [10]) [µM]	Inhibition (Jurkat [11]) [%]	Inhibition (Jurkat [12]) [%]	pIC50 (Jurkat [13])	Inhibition (Tumor Cell line [15]) [%]	IC80 (Tumor Cell line [16]) [µM]	Inhibition (Tumor Cell line [17]) [%]
4.40	4.60	3.98	4.44		O=C1CCCCC/C1=C\c1ccc([N+](=O)[O-])cc1	186	34.5	136	227	30.2							
< 4.00	4.86	4.25	5.02		COc1cccc(/C=C2\CCCc3ccccc3C2=O)c1	66	11.2	47	85.2	15.9							
3.76	4.68	4.36	4.49		O=C1/C(=C/c2cccc(Br)c2)Cc2ccccc21	267	42.9	155	127	46.7							
3.60	< 4.30	3.51	3.71		COc1ccc(/C=C2\CCCCCC2=O)cc1	186	34.5	136	227	100							
4.41	4.63	3.79	4.52		O=C1CCCCC/C1=C\c1cccc([N+](=O)[O-])c1	186	34.5	136	227	30.2							
< 3.30	< 4.30	< 3.30	< 3.30		Cc1ccc(/C=C2\CCCCCC2=O)cc1	186	34.5	136	227	83.2							
6.33	5.80	6.47	6.46	5.46	COc1ccc(/C=C2\CCCc3ccccc3C2=O)cc1	66	11.2	47	85.2	0.269					19.5	5.6	92.3
4.55	4.96	3.87	4.95		O=C1/C(=C/c2cccc(F)c2)CCCc2ccccc21	66	11.2	47	85.2	16.2							
4.67	4.93	4.60	4.94		Cc1ccc(/C=C2\CCCc3ccccc3C2=O)cc1	66	11.2	47	85.2	11.2	23.3	46.3	84.2	4.84			
5.05	4.80	4.31	5.11		O=C1/C(=C/c2cccc([N+](=O)[O-])c2)CCCc2ccccc21	66	11.2	47	85.2	10.2							
4.38	4.77	3.93	5.04		O=C1/C(=C/c2cccc(Cl)c2)CCc2ccccc21	158	20.9	115	135								

The next lines start with the compound.

Structure (SMILES)	pIC50 (MOLT-4 [1])	pIC50 (P388 [4])	pIC50 (L1210 [5])	pIC50 (CCRF-CEM [8])	pIC50 (Tumor Cell line [14])	AP (MOLT-4 [2]) [µM]	AP (P388 [3]) [µM]	AP (CCRF-CEM [6]) [µM]	AP (L1210 [7]) [µM]	MG MID (Tumor Cell line [9]) [µM]	IC80 (Jurkat [10]) [µM]	Inhibition (Jurkat [11]) [%]	Inhibition (Jurkat [12]) [%]	pIC50 (Jurkat [13])	Inhibition (Tumor Cell line [15]) [%]	IC80 (Tumor Cell line [16]) [µM]	Inhibition (Tumor Cell line [17]) [%]
Cc1cccc(/C=C2\CCCCCC2=O)c1	3.64	4.53	3.58	3.77		186	34.5	136	227	81.3							
Cc1cccc(/C=C2\CCCc3ccccc3C2=O)c1	4.46	4.70	4.26	4.80		66	11.2	47	85.2	20							
O=C1/C(=C/c2cccc([N+](=O)[O-])c2)Cc2ccccc21	< 3.30	< 4.30	3.59	3.65		267	42.9	155	127	91.2							
Cc1c2oc3c(C)ccc(C(=O)N[C@@H]4C(=O)N[C@H](C(C)C)C(=O)N5CCC[C@H]5C(=O)N(C)CC(=O)N(C)[C@@H](C(C)C)C(=O)O[C@@H]4C)c3nc-2c(C(=O)N[C@@H]2C(=O)N[C@H](C(C)C)C(=O)N3CCC[C@H]3C(=O)N(C)CC(=O)N(C)[C@@H](C(C)C)C(=O)O[C@@H]2C)c(N)c1=O [DACTINOMYCIN] (I: T[dV]P[Sar][NMeV] / II: T[dV]P[Sar][NMeV]; ester I:1-I:C, II:1-II:C; linker I:N-II:N via Actinocin(1to9))											0.0072	51.8	63.2	8.35			
O=C1/C(=C/c2cccc(Br)c2)CCc2ccccc21	4.67	4.78	3.80	5.06		158	20.9	115	135	11.8							
O=C1CCCCC/C1=C\c1ccccc1	3.67	< 4.30	3.58	3.96		186	34.5	136	227	91.2							
O=C1CCCCC/C1=C\c1ccc(F)cc1	3.60	< 4.30	3.54	3.70		186	34.5	136	227	83.2							
CN(C)c1ccc(/C=C2\CCCCCC2=O)cc1	4.24	4.73	4.10	4.35		186	34.5	136	227	85.1							
O=C1/C(=C/c2ccccc2)CCCc2ccccc21	4.37	4.90	3.97	4.54		66	11.2	47	85.2	18.6							
O=C1/C(=C/c2cccc(Cl)c2)CCCc2ccccc21	4.62	5.09	4.28	5.03		66	11.2	47	85.2	16.6							
C[C@@H]1C[C@@H]([C@H](O)CC2CC(=O)NC(=O)C2)C(=O)[C@@H](C)C1 [CYCLOHEXIMIDE]											1.54	71.9	93.3	6.03			
COc1cccc(/C=C2\CCCCCC2=O)c1	3.77	< 4.30	3.55	3.89		186	34.5	136	227	85.1							
O=C1/C(=C/c2ccc([N+](=O)[O-])cc2)CCCc2ccccc21	< 3.30	4.96	< 3.30	< 3.30		66	11.2	47	85.2	89.1							
O=C1/C(=C/c2ccc(Cl)cc2)CCCc2ccccc21	4.48	5.02	4.29	4.82		66	11.2	47	85.2	17							
O=C1CCCCC/C1=C\c1cccc(Cl)c1	4.05	4.59	3.84	4.39		186	34.5	136	227	41.7							
CN(C)c1ccc(/C=C2\CCCc3ccccc3C2=O)cc1						66	11.2	47	85.2	1.41							
O=C1CCCCC/C1=C\c1cccc(F)c1	3.32	< 4.30	3.42	3.65		186	34.5	136	227	67.6							
O=C1CCCCC/C1=C\c1ccc(Cl)cc1	4.28	4.72	4.08	4.36		186	34.5	136	227	33.1							
N[C@@H](Cc1ccc(N(CCCl)CCCl)cc1)C(=O)O										25.7	3.52	30.5	85.1	5.66			
Cc1ccc(/C=C2\Cc3ccccc3C2=O)cc1	< 3.30	4.41	4.23	4.17		267	42.9	155	127								
